ChEMBL document CHEMBL3120097, “HCV NS5A replication complex inhibitors. Part 4. Optimization for genotype 1a replicon inhibitory activity” (J Med Chem, 2014)

Tests used:
[1] = system: Hepatitis C virus; assay: Antiviral activity against HCV genotype 2a JFH; type: functional, organism-based, Hepacivirus hominis; conditions: subtype 2a JFH
[2] = system: Hepatitis C virus; assay: Antiviral activity against HCV genotype 4a; type: functional, organism-based, Hepacivirus hominis
[3] = Cytotoxicity against bovine MDBK cells after 3 days by CellTitre-Blue assay; type: cell-based, Bos taurus; conditions: cattle
[4] = system: Bovine viral diarrhea virus 1; assay: Antiviral activity against BVDV infected in bovine MDBK cells after 72 hrs by luciferase reporter gene assay; type: functional, organism-based; conditions: Bovine viral diarrhea virus isolates and strains
[5] = system: Hepatitis C virus; assay: Antiviral activity against HCV genotype 1a H77c infected in human HuH7 cells after 3 days by luciferase reporter gene assay; type: functional, organism-based, Hepacivirus hominis; conditions: Huh-7, 72 h
In short: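 Titrated compounds in 384-well plates seeded with replicon cells, 2.4 × 10³/well in DMEM with 4% FCS, final DMSO 0.5% v/v; 3 days at 37 °C. Renilla luciferase read with EnduRen substrate at […] final after ≥1 h at 37 °C; EC₅₀ from four-parameter logistic fit.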

[6] = system: Hepatitis C virus; assay: Antiviral activity against HCV genotype 1b infected in human HuH7 cells after 72 hrs by FRET assay; type: functional, organism-based, Hepacivirus hominis; conditions: Huh-7, 72 h
In short: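 Replicon cells seeded 10K/well, attached overnight; compounds added with 0.5% v/v DMSO vehicle controls, typically 72 h. Alamar blue read first, then cells PBS-rinsed and lysed with reagent holding 150 mM NaCl and 20 μM final EDANS/DABCYL NS3 protease peptide; kinetic fluorescence 340/490 nm. EC₅₀ = concentration halving background-subtracted FRET signal versus DMSO wells.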

[7] = system: Hepatitis C virus; assay: Antiviral activity against HCV genotype 1a H77c infected in human HuH7 cells after 5 days by ELISA; type: functional, organism-based, Hepacivirus hominis; conditions: Huh-7, 120 h
In short: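 Genotype 1a (H77c) replicon cells, 1.5 × 10⁴/well in DMEM + 10% FBS, attached overnight at 37 °C; serially diluted compounds (in FBS-free DMEM) added, 5 days at 37 °C. Cells dried overnight at 37 °C to fix, Triton-permeabilized, casein-blocked; NS5A antiserum then HRP secondary, chemiluminescent read. Inhibition relative to untreated wells; background set with 500 nM NS3 inhibitor.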

[8] = Cytotoxicity against human Huh7.5 cells; type: cell-based, Huh-7

| SMILES | EC50 [1] | EC50 [2] | CC50 at 72 h [3] | EC50 [4] | EC50 [5] | EC50 [6] | EC50 [7] | CC50 [8] |
| --- | --- | --- | --- | --- | --- | --- | --- | --- |
| O=C(Nc1ccc(/C=C/c2ccc(NC(=O)[C@@H]3CCCN3C(=O)Cc3ccccc3)cc2)cc1)[C@@H]1CCCN1C(=O)Cc1ccccc1 | 79 nM | 157 nM | > 30000 nM | > 5000 nM | – | – | – | – |
| O=C(Nc1ccc(/C=C/c2ccc(NC(=O)[C@@H]3CCCN3C(=O)c3ccccc3)cc2)cc1)[C@@H]1CCCN1C(=O)c1ccccc1 | – | – | > 10000 nM | > 5000 nM | 6300 nM | 100 nM | – | – |
| O=C(Nc1ccc(/C=C/c2ccc(NC(=O)[C@@H]3CCCN3C(=O)c3cccc4ccccc34)cc2)cc1)[C@@H]1CCCN1C(=O)c1cccc2ccccc12 | – | – | > 10000 nM | > 5000 nM | – | 1600 nM | > 10000 nM | – |
| CCc1ccccc1C(=O)N1CCC[C@H]1C(=O)Nc1ccc(/C=C/c2ccc(NC(=O)[C@@H]3CCCN3C(=O)c3ccccc3CC)cc2)cc1 | – | – | > 10000 nM | 4700 nM | – | – | – | – |
| O=C(Nc1ccc(-c2cnc(-c3ccc(NC(=O)[C@@H]4CCCN4C(=O)Cc4ccccc4)cc3)o2)cc1)[C@@H]1CCCN1C(=O)Cc1ccccc1 | – | – | 3300 nM | > 10000 nM | 1510 nM | – | – | – |
| O=C(Nc1ccc(-c2cc(-c3ccc(NC(=O)[C@@H]4CCCN4C(=O)Cc4ccccc4)cc3)[nH]n2)cc1)[C@@H]1CCCN1C(=O)Cc1ccccc1 | – | – | > 10000 nM | > 10000 nM | 1370 nM | 4.8 nM | – | – |
| O=C(Nc1ccc(C#Cc2ccc(NC(=O)[C@@H]3CCCN3C(=O)Cc3ccccc3)cc2)cc1)[C@@H]1CCCN1C(=O)Cc1ccccc1 | – | – | > 10000 nM | > 10000 nM | > 10000 nM | – | – | – |
| O=C(Nc1ccc(/C=C/c2ccc(NC(=O)[C@@H]3CCCN3C(=O)c3nccc4ccccc34)cc2)cc1)[C@@H]1CCCN1C(=O)c1nccc2ccccc12 | – | – | > 10000 nM | 6400 nM | – | – | 390 nM | – |
| COc1cccc2c(C(=O)N3CCC[C@H]3C(=O)Nc3ccc(/C=C/c4ccc(NC(=O)[C@@H]5CCCN5C(=O)c5nc(Cl)cc6c(OC)cccc56)cc4)cc3)nc(Cl)cc12 | 2.2 nM | > 1000 nM | > 10000 nM | > 10000 nM | – | 7 nM | 37 nM | > 10000 nM |
| COc1cccc2c(C(=O)N3CCC[C@H]3C(=O)Nc3ccc(C#Cc4ccc(NC(=O)[C@@H]5CCCN5C(=O)c5nc(Cl)cc6c(OC)cccc56)cc4)cc3)nc(Cl)cc12 | – | – | > 10000 nM | > 10000 nM | 18 nM | 23 nM | – | – |
| COc1cccc2c(C(=O)N3CCC[C@H]3C(=O)Nc3ccc(-c4cc(-c5ccc(NC(=O)[C@@H]6CCCN6C(=O)c6nc(Cl)cc7c(OC)cccc67)cc5)[nH]n4)cc3)nc(Cl)cc12 | – | – | > 10000 nM | > 10000 nM | 120 nM | 11 nM | – | – |
| COc1cccc2c(C(=O)N3CCC[C@H]3C(=O)Nc3ccc(-c4cnc(-c5ccc(NC(=O)[C@@H]6CCCN6C(=O)c6nc(Cl)cc7c(OC)cccc67)cc5)o4)cc3)nc(Cl)cc12 | – | – | > 10000 nM | > 10000 nM | 52 nM | 34 nM | – | – |
| O=C(Nc1ccc(/C=C/c2ccc(NC(=O)[C@@H]3CCCN3C(=O)c3ccc4ccccc4n3)cc2)cc1)[C@@H]1CCCN1C(=O)c1ccc2ccccc2n1 | – | – | > 10000 nM | > 5000 nM | – | 200 nM | 590 nM | – |
| O=C(Nc1ccc(/C=C/c2ccc(NC(=O)[C@@H]3CCCN3C(=O)c3cncc4ccccc34)cc2)cc1)[C@@H]1CCCN1C(=O)c1cncc2ccccc12 | – | – | > 10000 nM | 42 nM | – | 140 nM | 1400 nM | – |
| O=C(Nc1ccc(/C=C/c2ccc(NC(=O)[C@@H]3CCCN3C(=O)c3ncnc4ccccc34)cc2)cc1)[C@@H]1CCCN1C(=O)c1ncnc2ccccc12 | – | – | > 10000 nM | > 5000 nM | – | 2300 nM | 910 nM | – |
| O=C(Nc1ccc(/C=C/c2ccc(NC(=O)[C@@H]3CCCN3C(=O)c3nncc4ccccc34)cc2)cc1)[C@@H]1CCCN1C(=O)c1nncc2ccccc12 | – | – | > 10000 nM | > 5000 nM | – | 30 nM | 1000 nM | – |
| O=C(Nc1ccc(/C=C/c2ccc(NC(=O)[C@@H]3CCCN3C(=O)c3nc(Cl)cc4ccccc34)cc2)cc1)[C@@H]1CCCN1C(=O)c1nc(Cl)cc2ccccc12 | – | – | > 10000 nM | > 10000 nM | – | 23 nM | 62 nM | – |
| O=C(Nc1ccc(/C=C/c2ccc(NC(=O)[C@@H]3CCCN3C(=O)c3ncc(Cl)c4ccccc34)cc2)cc1)[C@@H]1CCCN1C(=O)c1ncc(Cl)c2ccccc12 | – | – | > 10000 nM | > 10000 nM | – | 69 nM | 282 nM | – |
